Source: ChEMBL document CHEMBL1671863, “Inhibition of OXA-1 beta-lactamase by penems” (Antimicrob Agents Chemother, 2008)
Activity calls are given as the source filed them. The calls are words filed in the database; no cut-off is given here.

What was measured:
[1] = Inhibition of beta-lactamase OXA-1 expressed in Escherichia coli DH10B assessed as reduction of piperacillin MIC at 4 mg/L
How it was run: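 E. coli DH10B carrying plasmid RGN238 blaOXA-1 tested by agar dilution on Luria Bertani agar, 10⁴ CFU/spot from a Steers replicator; inhibitor held fixed at 4 μg/ml while piperacillin was raised in doubling dilutions.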

[2] = Binding affinity to beta-lactamase OXA-1 expressed in Escherichia coli BL21 (DE3) assessed as compound-enzyme covalent attachment by electrospray ionization mass spectrometry
How it was run: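 Purified OXA-1 (40 μM) incubated 15 min with 1.2 mM inhibitor (30:1 inhibitor:enzyme) in 20 mM diethanolamine, pH 8.6; protein diluted in acetonitrile-1% formic acid to 10 μM and analysed intact by nanospray ESI-QTOF MS; deconvoluted spectra compared with apo enzyme (theoretical mass 28,132 Da).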

[3] = Ratio of Kinact to Ki for beta-lactamase OXA-1 expressed in Escherichia coli BL21 (DE3) using nitrocefin substrate by spectrophotometry
How it was run: (§1)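 Periplasmic OXA-1 (IPTG-induced, purified by isoelectric focusing ± gel filtration) assayed at 23°C in 50 mM sodium phosphate with 20 mM bicarbonate; 18 nM enzyme, 75 μM nitrocefin read at 482 nm with rising inactivator (penems 50–1,100 nM, tazobactam 50–3,000 μM). kobs from time-course fits plotted against inhibitor concentration gave kinact, then Ki.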

[4] = Inhibition of beta-lactamase OXA-1 expressed in Escherichia coli BL21 (DE3) using nitrocefin substrate by spectrophotometry; how it was run: as §1
[5] = Ratio of Kcat to Kinact for beta-lactamase OXA-1 expressed in Escherichia coli BL21 (DE3) using nitrocefin substrate by spectrophotometry
How it was run: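 Partition ratio kcat/kinact set by turnover number: purified OXA-1 (40 μM) mixed 1:1 with inhibitor, 23°C, 50 mM sodium phosphate plus 20 mM bicarbonate, nitrocefin as reporter; inactivation followed up to 900 s and recovery of activity checked to 24 h.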

| inhibition [1] | inhibition [2] | Ratio [3] | Kinact [4] | Ratio [5] | Compound | Ki [4] |
| --- | --- | --- | --- | --- | --- | --- |
| Active | Active | 2.9 µM⁻¹ s⁻¹ | 0.13 s⁻¹ | 0 | O=C(O)C1=CS[C@@H]2/C(=C\c3cc4n(n3)CSC4)C(=O)N12 [PENEM-1] | 0.045 µM |
| Active | Active | 9.2 µM⁻¹ s⁻¹ | 0.11 s⁻¹ | 0 | O=C(O)C1=CS[C@@H]2/C(=C\c3cc4n(n3)CSCC4)C(=O)N12 [PENEM-2] | 0.012 µM |

| Compound | inhibition [1] | inhibition [2] | Ratio [3] | Kinact [4] | Ratio [5] | Ki [4] |
| --- | --- | --- | --- | --- | --- | --- |
| C[C@]1(Cn2ccnn2)[C@H](C(=O)O)N2C(=O)C[C@H]2S1(=O)=O [TAZOBACTAM] | – | – | 0.0015 µM⁻¹ s⁻¹ | 0.12 s⁻¹ | 349 | 80 µM |
